M18AAP inhibitor: PfM18AAP inhibitors, malaria aminopeptidase, primary screen, biochemical, QFRET, recombinant enzyme; H-Glu-NHMec fluorogenic cleavage; AID 1822, 2009; M18 aspartyl aminopeptidase (Plasmodium falciparum 3D7); actives 1.2% (n = 290,000); inhibition, % at 7.35 µM;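 active = inhibition above the campaign mean inhibition over all tested compounds plus 3 SD, cut at about 28% in these data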
RBBP9 inhibitor: human RBBP9 inhibitors, primary screen, biochemical, fluorescence polarization, FP-Rh probe, HTS | recombinant RBBP9 | actives 0.2% (n = 220,000) | inhibition, % at 7.94 µM | AID 1515, 2009 | Serine hydrolase RBBP9 (Homo sapiens), O75884;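 active = inhibition above the campaign mean of all tested compounds plus 3 SD, cut at about 14% in these data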
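Test system: recombinant human RBBP9; Timing: 30 min then 45 min, 25 °C; Detection: fluorescence polarization; Control set: RBBP9 with DMSO as uninhibited control, no-protein wells as full inhibition; Compound dosing: one concentration, 7.94 µM nominal, 0.794% DMSO; Probe or stimulus: FP-Rh activity-based probe, 375 nM before mixing.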
p97 inhibitor: inhibitors of human p97 ATPase, primary screen, biochemical; actives 0.42% (n = 220,000); AID 1481, 2009; recombinant p97 ATPase, Kinase-Glo ATP luminescence, 3 h; inhibition, % at 8 µM; Transitional endoplasmic reticulum ATPase (Homo sapiens), P55072; in the data active = inhibition above about 15%
TNF death inh: inhibitors of TNF-alpha triggered necroptosis, primary screen, cell-based, Jurkat FADD-/-, single concentration; Jurkat FADD-/- TNF necroptosis rescue, ATP luminescence, 24 h; 0 = TNF only, 100 = no-TNF cells; activation (protection from cell death), % at 10 µM; actives 0.068% (n = 220,000); AID 463075, 2010;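 active = activation, meaning protection from cell death, of at least 50% relative to plate controls; inactive = activation below 50%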;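 note: necroptosis triggered by 40 ng/mL TNF-alpha added together with compound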
zVAD death inh: inhibitors of zVAD-triggered necroptosis, primary screen, L929 cells; L929 zVAD necroptosis rescue, ATP luminescence, 24 h; with zVAD 60 µM; viability rescue, % at 10 µM; actives 0.38% (n = 220,000);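 active = activation, scaled between plate controls, above about 75%, limit read from the data; inactive = activation under that limit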
Wee1 degr inh: Wee1 degradation inhibitors, primary screen, cell-based, HeLa, Wee1K328M-luciferase, luminescence; Wee1-like protein kinase (Homo sapiens), P30291; HeLa Luc-Wee1K328M stability; 100% = proteasome inhibitor MG132 effect; reporter increase, % at 5 µM; actives 1.2% (n = 220,000); AID 1321, 2008;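 active = activation above the mean of all tested compounds plus 3 SD, set per screening run, cut at about 8.8% in these data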;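 note: cells exposed to compound for 20 h before luminescence read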
Target sequence (P30291 whole entry K328M): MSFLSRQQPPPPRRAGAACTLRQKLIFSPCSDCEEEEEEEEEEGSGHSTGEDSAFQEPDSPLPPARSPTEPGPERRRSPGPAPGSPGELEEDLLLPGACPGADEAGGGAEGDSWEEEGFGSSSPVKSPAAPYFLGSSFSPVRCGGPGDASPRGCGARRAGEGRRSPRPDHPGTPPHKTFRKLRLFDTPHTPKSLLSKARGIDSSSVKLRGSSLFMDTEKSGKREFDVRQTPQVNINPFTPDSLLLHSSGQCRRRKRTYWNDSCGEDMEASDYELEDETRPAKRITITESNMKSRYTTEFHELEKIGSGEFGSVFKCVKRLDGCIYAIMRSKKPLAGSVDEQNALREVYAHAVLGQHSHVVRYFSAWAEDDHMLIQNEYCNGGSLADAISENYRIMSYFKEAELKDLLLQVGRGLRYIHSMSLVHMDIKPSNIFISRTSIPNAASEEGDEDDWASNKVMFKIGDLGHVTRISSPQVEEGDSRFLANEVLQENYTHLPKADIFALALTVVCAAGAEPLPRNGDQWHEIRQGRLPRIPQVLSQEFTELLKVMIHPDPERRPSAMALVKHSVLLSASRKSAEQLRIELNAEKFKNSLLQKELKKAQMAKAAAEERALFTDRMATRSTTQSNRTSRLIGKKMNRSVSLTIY
A number is an active result; . = inactive; / = not tested or not shown. Shown are actives, neighbours in structure and some others; about 2.7% of the full set was active somewhere.

SMILES	M18AAP inhibitor	RBBP9 inhibitor	p97 inhibitor	TNF death inh	zVAD death inh	Wee1 degr inh
O=C(COC(=O)/C=C/c1ccccc1Cl)NC1CCCCCC1	.	.	.	.	.	.
CCN1CCN(Cc2c3ccccc3cc3ccccc23)CC1	.	/	/	/	/	/
NS(=O)(=O)c1ccc(NC(=S)N2CCN(c3cccc(Cl)c3)CC2)cc1	29	.	.	.	.	.
O=C(c1cccs1)N(c1ccc(Br)cc1)C1C=CS(=O)(=O)C1 (centres undefined)	.	.	.	.	.	.
COc1ccc(CNC(=O)CN2CCN(C(c3ccccc3)c3ccccc3)CC2)cc1	.	.	.	.	.	.
COc1cccc(CNC(=O)N[C@@H](C)C(=O)O)c1	.	.	.	.	.	.
O=C(O)C1CCCC2CN3CCc4c([nH]c5ccccc45)C3C(O)C21 (centres undefined)	28	/	/	/	/	/
COc1ccc(CCNC(=O)CN(C)S(=O)(=O)c2ccc(OC)cc2)cc1	.	/	/	/	/	/
CCCCNC(=O)CNC(=S)N(Cc1ccccc1F)C1CCCCC1	.	.	.	.	.	9.1
O=C(NNc1nc2c(F)cc(F)cc2s1)C1COc2ccccc2O1 (centres undefined)	.	.	.	.	.	.
COc1cc(NC(=O)C2CCC(CNS(=O)(=O)c3csc(C(N)=O)c3)CC2)cc(OC)c1 (centres undefined)	.	/	/	/	/	/
c1ccc(Nc2nc(-c3cccs3)cs2)nc1	.	.	.	.	.	9.8
Cc1cc(C(=O)OCC(=O)c2cccc([N+](=O)[O-])c2)c2ccccc2n1	.	.	.	.	.	9.5
CCOC(=O)C1CCN(C(=O)C(C)c2ccc([N+](=O)[O-])cc2)CC1 (centres undefined)	.	.	.	.	.	.
CCC1=[N+](CC(=O)c2ccc(Br)cc2)CCn2c(C)ccc21	.	.	.	.	.	11
COC(=O)c1ccc(COc2ccccc2/C=C(\C#N)C(=O)Nc2c(C)cccc2C)cc1	.	.	.	.	.	.
O=C1NN(c2cccc(Br)c2)C(=O)/C1=C/c1ccc(-c2cc([N+](=O)[O-])ccc2O)o1	.	.	35	.	.	.
O=C(N=C1SC2CS(=O)(=O)CC2N1c1ccc(Cl)cc1Cl)C1CC1 (centres undefined)	.	/	/	/	/	/
COc1ccc(/C=C2\N=C(c3ccccc3)NNC2=O)cc1	.	.	.	.	.	.
CCN(CC)CCNC(=O)c1ccccn1	.	.	.	.	.	16.1
C=CCOc1ccc(/C=C2/C(=O)ON=C2C)cc1OC	30	/	/	/	/	/
Cc1c(-c2ccccc2)[n+](=O)c2c(n1[O-])CCCC2	.	.	.	.	.	.
CCOc1ccc(-c2nc(CCl)cs2)cc1OC	.	.	.	.	.	.
O=C1CCCCc2sc(Br)c([N+](=O)[O-])c2N1	.	.	.	.	.	.
CCOC(=O)N1CCN(C(=O)C2CCC(C(=O)N3CCN(C(=O)OCC)CC3)CC2)CC1 (centres undefined)	.	.	.	.	.	9.5
SMILES	M18AAP inhibitor	RBBP9 inhibitor	p97 inhibitor	TNF death inh	zVAD death inh	Wee1 degr inh
CCOc1ccc(NC(=S)N2CCN(S(=O)(=O)c3ccc(OC)cc3)CC2)cc1	.	/	/	/	/	/
N#Cc1ccc(CSC2=NCCN2)cc1	.	.	.	.	.	9.8
CN(C)c1ccc(N=Nc2cccc(F)c2)cc1	.	/	/	/	/	/
Cc1ccc(-c2ccc(/C=C(\C#N)C(=O)Nc3cc(C)nn3-c3ccccc3)o2)cc1	.	.	.	.	.	.
O=C(O)c1ccc2c(c1)C1C=CCC1C(c1cc3c(cc1Br)OCO3)N2 (centres undefined)	.	.	.	.	.	.
COc1ccc(Br)cc1/C=C/C(=O)c1ccc(NC(C)=O)cc1	.	.	.	.	87.8	.
Cc1cc(O)cc(O)c1-c1onc(C(F)(F)F)c1-c1cscn1	.	.	.	.	.	.
CCCCc1nnc(SCC(=O)Nc2nccs2)n1CC	.	/	/	/	/	/
CCOC(=O)N1CCN(C(=O)C2CCCCC2)CC1	.	.	.	.	.	.
CSCC[C@H](NC(=O)OC(C)(C)C)C(=O)N1CCC(C(=O)N[C@@H](C)C(=O)NCc2ccc(F)cc2)CC1	.	/	/	/	/	/
CCOc1ccc(Oc2ccc(C(F)(F)F)cc2N)cc1	.	.	.	.	.	.
Cc1csc(SCC(=O)NC(=O)NC2CCCC2)n1	.	.	.	56	.	.
CCOc1ccc2nc(SC3CC(=O)N(c4cccc(OC)c4)C3=O)sc2c1 (centres undefined)	.	.	.	.	.	9.1
CC(=O)N1c2ccc(S(=O)(=O)N3CCCC3)cc2CC1C(=O)NCc1ccc(N(C)C)cc1 (centres undefined)	.	/	/	/	/	/
Fc1ccc(/C=N/Nc2nn[nH]n2)cc1	.	.	.	.	.	.
COc1ccc(-c2nc3c(-c4ccccc4)cnn3cc2C)cc1F	.	.	.	51	.	.
O=C(Nc1nccs1)c1ccc(Cl)s1	.	.	.	.	96	.
COc1ccc(/C=C2\CCc3ccccc3C2=O)cc1OC	.	.	.	.	.	.
CCOC(=O)c1sc(=S)n(-c2ccc(C)cc2)c1N	29	.	.	.	.	.
C[C@H](NC(N)=O)C(=O)Nc1ccc2c(c1)OCO2	.	.	.	.	.	.
CCCCNC(=S)N/N=C/C1=CCC2CC1C2(C)C (centres undefined)	.	.	.	.	.	8.9
C[C@@H]1O[C@@H](OC[C@H]2O[C@@H](Oc3c(-c4ccc(O)c(O)c4)oc4cc(O)cc(O)c4c3=O)[C@H](O)[C@@H](O)[C@@H]2O)[C@H](O)[C@H](O)[C@H]1O	64	.	.	/	/	.
COCCCNc1nc2c(-c3cccc(C)c3)nnn2c2ccccc12	.	.	.	.	.	49
CC(C)Cc1nnc(NC(=O)c2cc(-c3ccncc3)nc3ccccc23)s1	.	.	.	.	.	9.2
Cc1ccc(Nc2c(F)c(F)c(F)c(F)c2C(=O)O)cc1	.	.	.	.	.	13
S=C(NCc1ccccc1)NCc1ccc2c(c1)OCO2	.	.	.	.	.	8.9
CCn1ncc(Br)c1C(=O)Nc1ccc2c(c1)OCCO2	.	.	.	.	.	.
Clc1ccc(N=c2ssnc2Cl)cc1	.	.	.	.	.	.
COc1cc2oc(-c3ccc(O)cc3)cc(=O)c2c(OC)c1O	33	.	.	.	.	.

Compound activity deposited in PubChem by several laboratories.
